Rows were chosen to be rich in hits. Some 2.6% of all compounds tested hit in one or more screens of this group.
HTRA1 inhibitor: inhibitors of human serine peptidase HTRA1 | 0.5% of 340,000 active | inhibition, % at 5.96 µM | Q92743 | recombinant HTRA1, FP-rhodamine activity-based probe, fluorescence polarization; in the data active = inhibition above about 36%;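 also: 0% = enzyme with DMSO and 100% = wells lacking enzyme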
ABHD4 inh: ABHD4 (mouse) inhibition, primary FP screen. purified mABHD4, FP-Rh probe fluorescence polarization. Q8VD66. inhibition, % at 8.92 µM. 0.54% of 370,000 active;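 active = inhibition exceeding the mean over every tested compound plus 3 SD, cut at about 30% in these data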;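 also: 0% = plate median of compound wells and 100% = S159A mutant with DMSO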
Target sequence (Q8VD66 whole entry, looked up): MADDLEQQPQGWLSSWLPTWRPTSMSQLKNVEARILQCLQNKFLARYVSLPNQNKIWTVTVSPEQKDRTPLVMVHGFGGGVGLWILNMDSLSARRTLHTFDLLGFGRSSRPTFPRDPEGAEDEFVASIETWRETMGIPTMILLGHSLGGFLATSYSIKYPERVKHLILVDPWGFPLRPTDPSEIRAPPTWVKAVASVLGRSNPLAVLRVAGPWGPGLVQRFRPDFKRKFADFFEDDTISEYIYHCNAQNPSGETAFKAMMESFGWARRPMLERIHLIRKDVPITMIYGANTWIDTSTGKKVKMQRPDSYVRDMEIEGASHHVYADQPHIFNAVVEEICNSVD
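System: mouse ABHD4 enzyme, wild type / Medium: HEPES pH 7.0, NaCl, Pluronic buffer / Reagent: FP-Rh activity-based fluorescent probe / Control set: S159A mutant high control, sample median low control / Detection: fluorescence polarization with parallel and perpendicular emission, 525/598 nm / Schedule: 45 min + 60 min at 25 °C / Compound dosing: 8.92 µM, single dose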
PRMT1 FP inh: blocks human protein arginine methyltransferase 1; 1.3% of 370,000 active; inhibition, % at 2.79 µM; recombinant PRMT1, activity-based probe fluorescence polarization; Q99873;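 active = inhibition above about 21% made by adding two undisclosed values, limit read from the data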
TCR-CD3 inh: blocks the human TCR-CD3 interaction. inhibition, % at 9.4 µM. TAMRA-labeled TCR probe fluorescence, biochemical. 0.37% of 360,000 active;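 also: recombinant mutant TCR 2C K166C tagged with TAMRA read by polarization; 0% = receptor in buffer alone and 100% = receptor with positive control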
SIAE primary: inhibitors of human sialic acid acetylesterase SIAE; Q9HAT2; SIAE FP-Rh probe binding, fluorescence polarization; inhibition, % at 9.66 µM; 0.69% of 370,000 active; AID 1053197;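 active = inhibition above a cutoff: mean of compounds within the control limits plus 3 SD of those, cut at about 17% in these data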;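 also: 0% = plate median of compound wells and 100% = probe without SIAE protein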
BSA TAMRA ctr: counter-screen for TCR-CD3 interaction inhibitors: BSA probe. AID 652035. 10% of 1,200 active. shares compounds with TCR-CD3 inh. inhibition, % at 9.4 µM. TAMRA-labeled BSA probe fluorescence counterscreen; in the data active = inhibition above about 23%;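 also: 0% = buffer low control and 100% = reference high control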
TCR-CD3 conf: TCR-CD3 interaction inhibition, confirmation. shares compounds with TCR-CD3 inh. TAMRA-labeled TCR probe fluorescence binding assay. inhibition, % at 9.4 µM. 48% of 1,200 active
Numbers without * were called inactive; / = no result shown. Rule as the data show it, unless noted: active = inhibition above about 19%; inactive = the rest.

SMILES	HTRA1 inhibitor	ABHD4 inh	PRMT1 FP inh	TCR-CD3 inh	SIAE primary	BSA TAMRA ctr	TCR-CD3 conf
Cc1nc([N+](=O)[O-])cn1CC(Cl)Cn1cc([N+](=O)[O-])nc1C	/	9	2	-2	-3	/	/
O=[N+]([O-])c1ccc(/C=N/Nc2nc(NCc3ccccc3)nc(N3CCOCC3)n2)cc1	6	3	-3	-1	-3	/	/
CC(Oc1ccc(Cl)cc1Cl)C(=O)NNC(=O)C(=O)N1CCCC1 (stereo unspecified)	-1	-8	-1	-5	-8	/	/
COc1ccc(-n2c(COc3ccc(C)cc3)nnc2SCC(=O)O)cc1	-1	17	0	31*	-3	13	7
O=C(COC(=O)CCCCCN=C1NS(=O)(=O)c2ccccc21)Nc1ccc(Cl)c(Cl)c1	-76	1	-2	19*	-119	7	10
O=C(N/N=C/c1cc([N+](=O)[O-])ccc1O)c1cccc2cc[nH]c12	22	8	1	20*	5	-8	19
O=C(OCC(=O)N1CCOCC1)c1cccc(S(=O)(=O)Nc2ccc(F)cc2)c1	0	-9	0	39*	2	0	-4
CSc1ccccc1OCc1cc(C(=O)NCC(C)Oc2cccnc2)no1 (stereo unspecified)	-4	5	-1	7	-3	/	/
Cn1ccc2c(N3CCCCCC3)cc3c(c21)C1CCC3O1 (stereo unspecified)	/	13	4	22*	8	1	2
Cc1ccccc1C(=O)NNC(=S)NC(=O)c1cccnc1	11	-1	4	26*	0	-3	20*
COc1cc([N+](=O)[O-])cc(/C=N/NC(=O)c2cc(C)nc3ccccc23)c1O	6	19	10	24*	-4	-6	23*
O=C(N/N=C/c1ccoc1)c1cc(O)cc(O)c1	13	16	10	20*	9	-4	23*
COc1ccc(C(=O)NC(=S)NNC(=O)c2cccnc2)cc1	8	5	-3	24*	5	-1	18
CCN1CCN(Cc2c(O)ccc3c2O/C(=C\C=C\c2ccccc2OC)C3=O)CC1	1	-6	14	-13	-9	/	/
CC(C)OC(=O)CSc1nnc(-c2ccncc2)n1N	-4	8	2	0	-2	/	/
Cc1nn(CC(=O)NC2CCS(=O)(=O)C2)c(C)c1[N+](=O)[O-] (stereo unspecified)	4	6	-5	27*	6	3	-1
Cc1ccccc1NC(=O)NNC(=O)c1ccc2ccccc2c1O	12	25	-1	43*	15	-8	33*
CCN(CC)c1ccc(NC(=O)COc2ccccc2C#N)cc1S(=O)(=O)Nc1ccccc1OC	-42	-44	2	21*	-26	2	9
COc1cc(/C=N/NC(=O)c2cc(O)cc(O)c2)ccc1OC(=O)c1ccccc1	-29	-27	4	20*	-29	-10	26*
COc1cc(CNC(C)c2ccccc2)cc(Br)c1OCc1ccccc1 (stereo unspecified)	-15	11	-1	5	-2	/	/
O=C(O)c1ccccc1N/N=C/C1=C(N2CCOCC2)C(=C\c2ccccc2)/CC1	12	29	13	20*	8	-10	-2
COc1ccccc1C(C)NC(=O)c1ccccc1SCC(=O)N1CCCC1 (stereo unspecified)	0	6	0	-6	8	/	/
COC(=O)[C@]12C[C@H](CC(=O)N3CCSCC3)C(=O)N(Cc3ccc(Cl)cc3Cl)C1=C[C@H](C1CCCC1)O[C@@H]2C	/	-4	0	/	0	/	/
CC12C=CC(C)(C3C(=O)NC(=O)C31)C1C3C(=O)NC(=O)C3C12 (stereo unspecified)	/	3	0	4	0	/	/
COc1ccc(C(=O)NC2CCCc3c2cnn3-c2ccccc2F)o1 (stereo unspecified)	-2	-4	1	8	-7	/	/
CN(C)c1ccc(-c2cc(O)c3ncccc3c2)cc1	24	8	-5	5	14	/	/
COc1cccc(CNC(=O)C2CCN(S(=O)(=O)N3CCC(C)CC3)CC2)c1	1	-3	-2	4	-1	/	/
CC(C)C(=O)Nc1ccc(C(=O)NNC(=S)NC(=O)c2ccccc2[N+](=O)[O-])cc1	6	3	0	26*	4	-1	33*
